Experiment [1] in a line: inhibitors of TNFa-induced NFkB p65 translocation, primary screen, imaging, HUVEC, MLSMR starter and 10KST1 sets (AID 438;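 active = inhibition above 20% together with a positive visual image hit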;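 also: compound added about 3h40 before a 20 min TNFalpha stimulation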;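 as to inhibition: signal is the nuclear over cytoplasmic p65 intensity ratio per well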). The conditions noted are these: HUVEC TNFa-induced p65 nuclear translocation; cell count: measured here: nuclei count (cytotoxicity indicator), at 2.08 µM; inhibition: at 2 µM, stronger effect = higher value, 0% TNFa-plus-vehicle, 100% no-TNFa wells.
The nature of experiment [2]: endothelial E-selectin expression blockers – imaging, HUVEC, immunofluorescence, MLSMR starter and 10KST1 sets, primary screen (AID 487;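 active = visually confirmed hit in the image check and inhibition above 20%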;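 as to inhibition: signal is fraction of cell area covered by stained E-selectin grains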;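 as to nuclei count: 100% = median nuclei count of all wells on the same plate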). As to conditions: HUVEC TNFalpha-induced E-selectin immunofluorescence imaging, at 2 µM; inhibition: stronger effect = higher value; nuclei count: measured here: cell number, toxicity.
A short description of experiment [3]: Primary imaging screen for DUSP6 inhibitors that restore phospho-Erk in transfected HeLa cells, chemical complementation (AID 609;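 active = compounds giving at least 50% inhibition in the cell-based MKP-3 phosphatase rescue imaging test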;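 as to inhibition: phospho-Erk level distribution per well compared with pooled transfected vehicle control wells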). As to conditions: HeLa MKP-3 transfected, phospho-Erk imaging KS statistic, at 10 µM, cells stimulated with TPA for 15 min.
For experiment [4], the target named is Dual specificity protein phosphatase 6 (Homo sapiens) (UniProt Q16828). The experiment is described as above. As to conditions: HeLa MKP-3 transfected, phospho-Erk imaging KS statistic; at 10 µM; stronger effect = higher value; cells stimulated with TPA for 15 min.
Dual specificity protein phosphatase 6 (Homo sapiens), sequence (Q16828 whole entry, looked up): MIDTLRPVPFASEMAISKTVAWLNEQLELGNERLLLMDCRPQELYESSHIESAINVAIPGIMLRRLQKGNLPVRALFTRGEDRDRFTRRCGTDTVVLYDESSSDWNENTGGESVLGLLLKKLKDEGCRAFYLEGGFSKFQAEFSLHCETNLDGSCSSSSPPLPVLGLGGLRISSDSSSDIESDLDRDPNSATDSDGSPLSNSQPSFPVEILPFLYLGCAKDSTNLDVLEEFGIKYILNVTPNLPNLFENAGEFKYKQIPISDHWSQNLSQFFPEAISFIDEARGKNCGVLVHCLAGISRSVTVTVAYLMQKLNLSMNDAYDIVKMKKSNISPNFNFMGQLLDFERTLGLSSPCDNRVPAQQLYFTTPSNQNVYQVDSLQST
The target of experiment [5] is Voltage-gated potassium channel subunit beta-2 (Rattus norvegicus) (UniProt P62483). Kind of experiment: inhibitors of rat Kvbeta2 reductase activity – biochemical, NADPH fluorescence, primary screen (AID 622;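 active = fluorescence slope higher than the sample average by over 3 SD, cut at about -0.22 in these data, passing the limit was not always enough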;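 also: slope of raw intensity against log time taken from 70 to 1610 s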). The conditions noted are these: recombinant KvBeta, 4-cyanobenzaldehyde reduction, at 10 µM, stronger effect = higher value.
Voltage-gated potassium channel subunit beta-2 (Rattus norvegicus), sequence (P62483 whole entry, looked up): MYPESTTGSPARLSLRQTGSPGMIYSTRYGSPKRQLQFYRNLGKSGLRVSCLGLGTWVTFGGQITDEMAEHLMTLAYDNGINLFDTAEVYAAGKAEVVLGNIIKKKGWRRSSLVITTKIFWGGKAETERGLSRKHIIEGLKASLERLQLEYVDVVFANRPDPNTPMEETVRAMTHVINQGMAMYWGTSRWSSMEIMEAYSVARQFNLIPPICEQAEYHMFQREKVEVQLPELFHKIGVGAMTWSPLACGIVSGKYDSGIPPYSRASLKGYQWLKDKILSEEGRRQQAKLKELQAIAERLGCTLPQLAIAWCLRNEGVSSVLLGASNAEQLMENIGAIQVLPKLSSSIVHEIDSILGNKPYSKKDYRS
For experiment [6] the target is unchanged. As to the kind of experiment: enhancers of rat Kvbeta2 NADPH turnover – biochemical, NADPH fluorescence, primary screen (AID 623;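 active = NADPH fluorescence slope more negative than the mean of all samples by about 3 SD, 99.7% confidence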;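 also: fluorescence intensity change per second fitted from 20 to 320 s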). As to conditions: Recombinant KvBeta, NADPH fluorescence decrease slope, 10 min; at 10 µM; stronger effect = lower value.
Experiment [7] addresses Muscarinic acetylcholine receptor M4 (Homo sapiens) (UniProt P08173). Kind of experiment: M4-linked GIRK flux change, two-sided – cell-based, HEK293 M4/GIRK, thallium flux, BTC-AM, M4 allosteric agonist project, primary screen (AID 625;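 active = fluorescence slope after compound addition differing from the mean of all tested samples at 99.7% confidence, mostly higher but some lower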;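 also: thallium influx through GIRK channels coupled to M4 in HEK293 cells with BTC-AM dye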). The conditions noted are these: at 10 µM, actives lie on both sides. The essentials:
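System: HEK293 cells with M4 receptor and GIRK channels | Incubation: Cells overnight at 37 °C, BTC-AM loading 1 h, reads 2 min total | Technique: Kinetic BTC-AM fluorescence sampled at 1 Hz, 10 s pre-addition baseline | Measure: Post-addition slope, 15–24 s, of baseline-normalized fluorescence | Control set: Carbachol positive, DMSO negative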

Experiment [8] can be described thus: inhibitors of larval lipid processing in zebrafish, primary screen, whole organism, PED6 fluorescence, gall bladder and intestine (AID 686).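 Also: larvae 5 to 7 days old with five fish per well; signal comes from phospholipase A2 cleavage of quenched PED6 carried via bile; overnight exposure to compound and PED6 before scoring.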 As to conditions: Zebrafish larvae PED6 lipid processing, fluorescence scoring; screened at 20 µM (by protocol). The method, boiled down:
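Test system – live zebrafish larvae aged 5-7 days, whole organism · Buffer or medium – E3 fish medium · Reagent – quenched phospholipase substrate PED6, 100 nM final, ingested by larvae · Doses – 20 µM single dose · Incubation – overnight compound and PED6 incubation · Technique – visual fluorescence microscopy scoring of gall bladder, gut · Read-out basis – visual per-well fluorescence inhibition score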

The nature of experiment [9]: loss of swimming-algae plug formation – whole organism, Chlamydomonas reinhardtii, WT vs cilia-less mutant, absorbance, 96-well, primary screen (AID 463189;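 active = inhibition at or above 50% relative to wild type and mutant plate controls; inactive = inhibition below 50%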;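 also: 0% = wild type cc124 cells in DMSO and 100% = ciliumless bld1 mutant cells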). As to conditions: Chlamydomonas reinhardtii gravitaxis, OD600 absorbance, 2 days; at 10 µM; stronger effect = higher value.
[10] abbreviates: measured here: cell density z-score.
[11] abbreviates: measured here: nuclear c-Myc green intensity z-score.
Where [12] appears, read: measured here: nuclear pErk red intensity z-score, stronger effect = higher value.

Each structure is given as a SMILES string. The source made the active and inactive calls.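 The calls were made as follows, unless noted: active = a full or partial loss of lipid-probe fluorescence in the fish gall bladder, intestine or both, judged by eye; inactive = no fluorescence loss, or compound toxic to the fish.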

Muscarinic acetylcholine receptor M4 (Homo sapiens), sequence (P08173 whole entry, looked up): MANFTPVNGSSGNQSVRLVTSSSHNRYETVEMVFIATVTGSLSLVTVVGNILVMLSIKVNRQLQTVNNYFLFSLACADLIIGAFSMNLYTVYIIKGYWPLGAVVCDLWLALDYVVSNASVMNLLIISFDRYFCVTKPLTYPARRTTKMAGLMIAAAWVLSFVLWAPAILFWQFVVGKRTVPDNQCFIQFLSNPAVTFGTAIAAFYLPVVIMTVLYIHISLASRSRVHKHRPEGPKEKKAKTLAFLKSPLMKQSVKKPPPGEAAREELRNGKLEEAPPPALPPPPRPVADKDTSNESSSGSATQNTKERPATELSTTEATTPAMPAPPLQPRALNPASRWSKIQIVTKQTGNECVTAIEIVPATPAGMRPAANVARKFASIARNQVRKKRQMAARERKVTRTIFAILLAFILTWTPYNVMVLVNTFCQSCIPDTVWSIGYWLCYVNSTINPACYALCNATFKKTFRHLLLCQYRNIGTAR

The term inhibition denotes the change of the read-out against control, counted positive when it falls. Consider `COc1ccc(C2C(C#N)=C(N)Oc3cc(C)n(CCN4CCOCC4)c(=O)c32)cc1OC` (stereo not drawn), for which the cell count in experiment [1] came out at 520. Besides, the inhibition in [1] is -5.9% (inactive); in experiment [2], 0.9% (inactive); in experiment [4] it was -10.1% (inactive); in experiment [9], 1.58% (inactive). The same compound displayed a nuclei count in [2] of 110%. The z-score in experiment [3] (setting [10]) was -1.19; in experiment [3] (setting [11]) it was 0.613; in experiment [3] (setting [12]) it was -1.48. Also, the fluorescence slope in experiment [5] was -0.468 (inactive); in experiment [7], 0.00521 (inactive). For the same compound, the NADPH fluorescence slope in experiment [6] was -3.9e-05 (inactive). Also, the compound was classed as inactive in experiment [8].
Turning to `COc1ccc(N2CCN(c3oc(COc4ccc(Cl)cc4)nc3C#N)CC2)cc1`, in experiment [1], the cell count amounted to 374. Further, the inhibition in experiment [1] was -3.3% (inactive); in experiment [2] it was -61.3% (inactive); in [4] it was 2.71% (inactive); in experiment [9], -10.3% (inactive). In [2], this compound registered a nuclei count of 106%. For the same compound, the z-score in experiment [3] (setting [10]) was 1.12; in [3] (setting [11]), 0.417; in experiment [3] (setting [12]) it was 0.177. Moreover, the fluorescence slope is -0.46 (inactive) in experiment [5] and 0.00414 (inactive) in [7]. For the same compound, the NADPH fluorescence slope in experiment [6] was -7e-05 (inactive). Also, the result in experiment [8] was inactive.
As to `O=S(=O)(c1ccccc1)N(CC(O)CN1CCCCC1)c1ccccc1` (stereo not drawn), the cell count in experiment [1] came to 596. Besides, the inhibition was -4.6% (inactive) in experiment [1], 36.6% (inactive) in experiment [2], 5.42% (inactive) in experiment [4] and 26.5% (inactive) in experiment [9]. Besides, in experiment [2], the nuclei count worked out at 84.8%. For the same compound, the values for the z-score in experiment [3] (setting [10]), in experiment [3] (setting [11]) and in experiment [3] (setting [12]) were -0.887, 0.0372 and 0.232, respectively. Besides, the values for the fluorescence slope in experiment [5] and in [7] were -0.342 (inactive) and 0.00483 (inactive), respectively. Besides, the NADPH fluorescence slope in [6] is -2.3e-05 (inactive). Moreover, the call in experiment [8] was inactive.
On to `O=C(c1ccccc1)c1cc(-c2ccccc2)on1`, for which, in [1], the cell count turned out to be 589. Moreover, the inhibition in experiment [1] was -3.4% (inactive); in experiment [2] it was -39.7% (inactive); in experiment [4] it was -13.3% (inactive); in experiment [9], -6.04% (inactive). The nuclei count in [2] stood at 118%. Moreover, the figures for the z-score in experiment [3] (setting [10]), in [3] (setting [11]) and in [3] (setting [12]) were -0.313, -0.603 and 0.519, respectively. Moreover, the fluorescence slope in experiment [5] was -0.41 (inactive); in [7], 0.00548 (inactive). Also, the NADPH fluorescence slope in experiment [6] is -7.5e-05 (inactive). The call in [8] was inactive.
Turning to `O=C(c1ccc(-n2cnnn2)cc1)N1CCOCC1`, the cell count in [1] turned out to be 670. For the same compound, the inhibition in experiment [1] was -3.5% (inactive); in experiment [2] it was 18.9% (inactive); in experiment [4] it was 4.72% (inactive); in [9], -1.94% (inactive). Also, the nuclei count in [2] is 171%. Moreover, the z-score was 0.439 in experiment [3] (setting [10]), -0.115 in experiment [3] (setting [11]) and 0.866 in experiment [3] (setting [12]). Also, the fluorescence slope in experiment [5] was -0.492 (inactive); in experiment [7] it was 0.00579 (inactive). Further, the NADPH fluorescence slope in [6] was -4.1e-05 (inactive). Further, the call in [8] was inactive.
As for `Oc1oc(-c2ccco2)nc1C=Nc1cccc(Cl)c1`, the cell count in experiment [1] came to 562. Further, the inhibition in experiment [1] was 5.6% (inactive); in [2], -19% (inactive); in experiment [4], -12.6% (inactive); in experiment [9], -1.6% (inactive). The compound further displayed a nuclei count in experiment [2] of 131%. For the same compound, the results for the z-score in [3] (setting [10]), in [3] (setting [11]) and in [3] (setting [12]) were -0.184, -1.01 and 0.105, respectively. The results for the fluorescence slope in experiment [5] and in experiment [7] were -0.449 (inactive) and 0.00392 (inactive), respectively. Also, the NADPH fluorescence slope in experiment [6] was -0.000133 (inactive). The compound was called inactive in [8].
For the compound `CCOc1ccc(NC(=O)CSC2=C(C#N)C(c3ccc4c(c3)OCO4)CC(=O)N2)cc1` (stereo not drawn), in experiment [1], the cell count worked out at 639. Further, the inhibition in [1] was 0.6% (inactive); in experiment [2], 75.3% (inactive); in experiment [4], -6.06% (inactive); in [9], 14.4% (inactive). In [2], this compound displayed a nuclei count of 140%. Also, the z-score is 0.00899 in experiment [3] (setting [10]), -0.0485 in [3] (setting [11]) and -0.833 in experiment [3] (setting [12]). Also, the fluorescence slope in [5] is -0.47 (inactive); in [7], 0.00582 (inactive). Further, the NADPH fluorescence slope in [6] is -5.2e-05 (inactive). Besides, the call in [8] was inactive.
`COC(=O)c1c(C)[nH]c(C(=O)OCc2ccc(F)cc2)c1C`: in experiment [1], the cell count was found to be 693. Further, the inhibition was -3.8% (inactive) in experiment [1], 50.5% (inactive) in experiment [2], 7.21% (inactive) in experiment [4] and 80.6% (active) in experiment [9]. Also, the nuclei count in experiment [2] was found to be 160%. Moreover, the results for the z-score in experiment [3] (setting [10]), in experiment [3] (setting [11]) and in experiment [3] (setting [12]) were -0.559, -1.43 and -0.0192, respectively. The fluorescence slope in experiment [5] was -0.461 (inactive); in [7], 0.00635 (inactive). Moreover, in [6], the NADPH fluorescence slope was -1.9e-05 (inactive). Also, in [8], the result was inactive.
Turning to `CCCCC(=O)C1CCN(Cc2ccccc2)CC1`, the cell count in experiment [1] is 371. Besides, the inhibition was -0.5% (inactive) in experiment [1], 19.3% (inactive) in experiment [2], -0.584% (inactive) in [4] and 126% (active) in experiment [9]. Also, in experiment [2], the nuclei count came out at 177%. For the same compound, the z-score in [3] (setting [10]) was determined as 0.378; in experiment [3] (setting [11]) it was 0.471; in [3] (setting [12]) it was 0.337. Besides, the figures for the fluorescence slope in [5] and in experiment [7] were -0.469 (inactive) and 0.00375 (inactive), respectively. In addition, in [6], the NADPH fluorescence slope is -0.000111 (inactive). In experiment [8], the outcome was “inactive; toxic”.
Consider `CCOc1ccc(/C(O)=C2/C(=O)C(=O)N(c3cc(C)on3)C2c2ccc(C(=O)OC)cc2)cc1` (stereo not drawn), for which the cell count in experiment [1] came out at 391. For the same compound, the inhibition is -0.4% (inactive) in experiment [1], -27.6% (inactive) in experiment [2], 9.37% (inactive) in experiment [4] and 11.4% (inactive) in experiment [9]. Also, the nuclei count in [2] was 105%. Also, the values for the z-score in experiment [3] (setting [10]), in [3] (setting [11]) and in experiment [3] (setting [12]) were -0.142, 1.45 and -0.188, respectively. In addition, the fluorescence slope is -0.419 (inactive) in experiment [5] and 0.00438 (inactive) in experiment [7]. Also, the NADPH fluorescence slope in experiment [6] is -1.9e-05 (inactive). The outcome in experiment [8] was inactive.
Turning to `CC(NC(=O)Nc1ncccn1)(C(F)(F)F)C(F)(F)F`, in experiment [1], the cell count was 705. The inhibition in [1] is -8.4% (inactive); in experiment [2], -9.7% (inactive); in experiment [4], 3.97% (inactive); in [9], -10.4% (inactive). Further, the nuclei count in [2] came out at 107%. Moreover, the z-score was -2.34 in [3] (setting [10]), 2.27 in experiment [3] (setting [11]) and -1.54 in experiment [3] (setting [12]). Besides, the results for the fluorescence slope in experiment [5] and in experiment [7] were -0.481 (inactive) and 0.00693 (inactive), respectively. Also, the NADPH fluorescence slope in experiment [6] was -0.000112 (inactive). Also, in experiment [8], the result was inactive.

These data come from PubChem BioAssay.
